Many of the other results were omitted from the sample, so hits are more common in it than they were.
HCT116 PTEN-null: growth suppressors of cells with PTEN tumor suppressor deletion | 1.2% of 140,000 active | viability, % at 10 µM | HCT116 PTEN-null viability, CellTiter-Glo, 60 h; active compounds read low | AID 827;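 active = viability at or below a set limit, 4 SD under the median of all tested compounds, cut at about 3.7% in these data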;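 also: PTEN knockout HCT116 line with beta catenin targeted HCT116 as companion control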
HCT116 bCat-KO: beta-catenin-lacking colon tumor cell growth suppression | HCT116 beta-catenin knockout viability, CellTiter-Glo, 60 h; active compounds read low | 1.5% of 140,000 active | viability, % at 10 µM | AID 818;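 active = viability at or under a set limit, the compound median less 4 SD, cut at about 6% in these data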;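 also: 0% = Hyamine 1622 control at 20 µM and 100% = untreated cell control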
HUVEC inhibit: inhibitors of human endothelial cell proliferation; 1.1% of 86,000 active; AID 648; viability, % at 10 µM (by protocol); HUVEC proliferation, CellTiter-Glo luminescence, 72 h; active compounds read low;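 active = viability at or below 30%; inactive = viability above 30%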;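 also: 100% = median luminescence of DMSO-only cell control wells on each plate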
H69AR growth 86K: growth inhibitors of human H69AR lung tumor cells. H69AR lung tumor viability, ATP luminescence, 72 h; active compounds read low. viability, % at 10 µM. 6% of 85,000 active. AID 598;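 active = viability at or below 40%; inactive = viability above 40%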;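 also: multidrug resistant small cell line overexpressing MRP-1 efflux transporter; 100% = mean luminescence of untreated control wells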
Fibroblast inh: blocks proliferation of human lung fibroblasts; LL 47 human lung fibroblast viability, ATP luminescence; active compounds read low; viability, % at 10 µM; 1.1% of 85,000 active;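 active = viability at or below 50% in the single dose screen; inactive = viability above 50%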;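 also: compound exposure lasted 72 h before the ATP readout; 100% = median luminescence of untreated cell-only wells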
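material = human LL 47 lung fibroblast cells | dosing = compounds added from tenfold dosing solution, 0.1% DMSO final | timing = overnight cell rest, 72 h compound treatment at 37 °C | measured by = CellTiter-Glo luminescence measuring cellular ATP | evaluation = % viability versus median cells-only luminescence | control set = cell-only wells, no compound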
* hit, by the source's call; x = not tested or not shown; ! = not confirmed by another sample.

SMILES	HCT116 PTEN-null	HCT116 bCat-KO	HUVEC inhibit	H69AR growth 86K	Fibroblast inh
COCCNC(=O)NC1(C(F)(F)F)Oc2ccc(Cl)cc2O1 (configuration not stated)	63	58	57	34*	63
O=C(O)/C=C/C(=O)NC1CCCCC1	90	102	x	x	x
CCOc1cc(/C=N/NC(=O)Cn2nc([N+](=O)[O-])cc2C)cc(Br)c1OCc1ccccc1F	13	19	30*	8.3*	51
CCOc1cc(/C=N/NC(=O)c2ccncc2)cc(Cl)c1OS(C)(=O)=O	91	66	x	x	x
CCOc1cccc(C(=O)Nc2ccc(N(CC)CC)cc2)c1	39	41	60	20*	91
CO/C=C\C=C/c1nnn(-c2ccc(Cl)cc2)n1	57	63	x	x	x
COc1ccc(-c2cc(-c3cccs3)c(C#N)c(SCC(=O)NCc3ccco3)n2)cc1	19	14	52	22*	57
Cc1ccc(S(=O)(=O)NNC(=O)C(O)(c2ccccc2C)c2ccccc2C)cc1	96	91	x	x	x
N#CC1=C(c2ccccc2)/C(=C/c2ccccc2)OC1=O	8	14	28*	4.0*	5.4*
CNCCCC12CCC(c3ccccc31)c1ccccc12	32	47	67	8.6*!	74
CCN(CC)S(=O)(=O)c1cc(C(=O)Nc2ccccc2[N+](=O)[O-])ccc1Cl	2.5*	9	x	x	x
COc1cccc(/C=N/Nc2nc3ccccc3n3cnnc23)c1O	6	5.8*	x	x	x
CCCCN1C(=O)C2(NNc3ccccc3O2)c2ccccc21 (configuration not stated)	104	88	x	x	x
COc1cccc(/C=N/Nc2nc3ccccc3n3cnnc23)c1	93	99	x	x	x
CCCCCCn1c(N2CCN(c3ccccc3)CC2)nc2c1c(=O)n(C)c(=O)n2C	38	45	23*	69	90
Cc1ccc2nc(Cl)c(/C=N/Nc3nc(C)cc(C)n3)c(=O)n2c1	21	9	x	x	x
Nc1nsc2ccccc12	4	4.7*	x	x	x
COc1ccc(-c2nc3ccc([N+](=O)[O-])cc3o2)cc1	28	41	x	x	x
O=C(CSc1nc(-c2ccc(F)cc2)cc(C(F)(F)F)n1)Nc1ccc2c(c1)OCO2	93	91	x	x	x
COc1ccc(NC(=O)CCCn2c(=O)c3sccc3n(Cc3ccccc3)c2=O)cc1	0.8*	11	x	x	x
O=[N+]([O-])c1cc(S(=O)(=O)C(F)(F)F)ccc1Sc1nc2ccccc2s1	1.5*	1.6*	x	x	x
O=C(CSc1nnc(-c2cccnc2)n1-c1ccccc1)Nc1ccccn1	84	94	90	94	106
COc1ccc(S(=O)(=O)NNC(=O)c2cc3ccccc3o2)cc1	98	103	x	x	x
CCOC(=O)c1ccc(NC(=O)CN2C(=O)C3C4C=CC(C4)C3C2=O)cc1 (configuration not stated)	108	107	94	35*	100
Cc1nc2ccccc2n1CCc1nc2c3ccccc3nc(SCC(=O)NCc3ccco3)n2n1	79	90	79	21*	10*
SMILES	HCT116 PTEN-null	HCT116 bCat-KO	HUVEC inhibit	H69AR growth 86K	Fibroblast inh
COc1ccc(-n2c(SCC(=O)NNC(=O)c3ccc(C)cc3)nnc2-c2ccncc2)cc1	106	93	x	x	x
O=C(c1cc(Cl)c(=O)n(Cc2ccc(Cl)cc2)c1)N1CCOCC1	95	87	x	x	x
CCOC(=O)c1c(C)c(C(=O)Nc2ccc3c(c2)OCCO3)c(C)n1C	69	77	90	54	95
O=[N+]([O-])c1ccc(Oc2cccc(F)c2)c2ccncc12	67	68	62	34*	65
COc1ccccc1-c1cc(C(F)(F)F)nc(S(=O)(=O)CCCC(=O)N2CCCCC2C)n1 (configuration not stated)	49	48	x	x	x
COc1cc(C)c(C(C)C)cc1S(=O)(=O)N1CCN(C)CC1	105	101	91	87	96
COc1ccc(/C=N/Nc2ncnc3sc4c(c23)CCCC4)cc1OC	42	43	x	x	x
COc1ccc(CNC(=O)C(c2ccc(C)o2)N(C(=O)c2csnn2)c2ccc(C(C)C)cc2)cc1 (configuration not stated)	19	25	107	38*	99
CC(C)(C)c1nn2cnnc2n(/N=C/c2ccc(O)cc2)c1=O	97	95	x	x	x
Cn1nc(-c2ccc(C(=O)Nc3cccc(Cl)c3)cc2)c2ccccc2c1=O	95	97	41	4.3*	52
O=S(Cc1ccccc1)CC(O)(c1ccc(Cl)cc1)c1ccc(Cl)cc1 (configuration not stated)	13	5.7*	x	x	x
COc1ccccc1NC(=O)c1ccc(-c2ccccc2F)o1	84	83	75	53	91
Cc1cc(NC2CCCCC2)nc(-c2ccccc2O)n1	78	86	74	38*	90
Cn1cccc1-c1nc2ccc(NC(=O)c3ccc([N+](=O)[O-])cc3)cc2[nH]1	84	70	90	33*	92
N#CC1=C(N)SC(N)=C(C#N)C1Cc1ccccc1	107	94	73	17*	94
COc1ccc2[nH]c(=O)c(CN(Cc3cccs3)S(=O)(=O)c3cccc4nsnc34)cc2c1	48	57	74	3.0*	83
CCOC(=O)N1CCC(NC(=O)c2cc3cc4cc(OC)ccc4nc3o2)CC1	79	88	92	38*	91
CCSC1=N/C(=C\c2ccc(C(=O)O)cc2)C(=O)S1	101	96	91	82	100
CCCCCOC(=O)Cn1c(SCC(=O)Nc2ccccc2)nc2c1c(=O)[nH]c(=O)n2C	86	94	77	32*	97
CN(C)CCCN1c2ccccc2CCc2ccccc21	78	75	88	81	83
CC1CCN(CCCNC(=O)c2cc3sccc3n2C)CC1	70	72	91	76	96
Cn1c(Cl)cnc1C1CC(=O)c2cc(Cl)ccc2O1 (configuration not stated)	1.8*	2.8*	39	0.2*	16*
c1cc2c3c(cccc3c1)NC1(CCCCC1)N2	92	91	70	97	83
O=C(Nc1ccccc1[N+](=O)[O-])c1cccnc1Cl	88	83	x	x	x
Cc1nc(NC(=O)c2ccccc2)sc1-c1csc(NCc2ccco2)n1	83	68	67	18*	88
SMILES	HCT116 PTEN-null	HCT116 bCat-KO	HUVEC inhibit	H69AR growth 86K	Fibroblast inh
CCOC(=O)c1nn(-c2ccccc2)c(C#N)c1NC(=O)c1nn(CC)cc1Br	86	87	85	69	96
O=c1[nH]c(CN2CCN(C/C=C/c3ccccc3)CC2)nc2cc(Cl)ccc12	53	50	28*	88	82
COc1cc(/C=C2\SC(=Nc3ccccc3)N(CCc3c[nH]c4ccccc34)C2=O)ccc1OC(C)C(=O)O (configuration not stated)	82	87	x	x	x
O=C(Nc1ccc([N+](=O)[O-])cc1)C1CC1(c1ccccc1)c1ccccc1 (configuration not stated)	66	73	x	x	x
Cc1ccc(NC(=O)CSc2ncnc3ccccc23)cc1S(=O)(=O)N1CCCCCC1	74	73	x	x	x
Cc1ccc(CN2CCN(/N=C/c3ccc(C)s3)CC2)c(C)c1	105	85	x	x	x
